The source of these data is paper PMC6207383 (International Journal of Nanomedicine, 2018).

One data set deals with HepG2-TS. The data set is described as follows: CCK-8 cytotoxicity assay in HepG2 tumor spheres. In kind it is cell-based, human. In outline:
(§1)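 Cells seeded at 5×10^3/well and left overnight at 37°C to attach. They were then exposed for 48 h to graded concentrations of each agent alone or combined at fixed molar ratios (4:1, 2:1, 1:1, 1:2, 1:4). CCK-8 was added for about 2 h and A450 read. Viability = (AE–AB)/(AC–AB)×100%, using untreated and blank wells. HepG2 were grown in DMEM/10% FBS. Spheres were grown in DMEM-F12 with B27, ITS, 20 ng/mL EGF and bFGF, dissociated with Accutase and passed through a 100-µm sieve.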
A general note: Tetrazolium assays rely on reduction of a dye to a coloured formazan, in cell work by metabolically active cells.

The test system of data set [1] is HepG2 cells. As to the kind of experiment: Tumor sphere formation assay. The conditions noted are these: DOX and ELC 0.15 µM, 7 days. In kind it is cell-based, human. In outline: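 Trypsinized HepG2 cells were seeded at 500 cells/well in ultra-low-attachment wells in DMEM/F12 with 1× B27, 1× ITS, 20 ng/mL EGF and 20 ng/mL bFGF, then left overnight. Cells were exposed to free or nanoparticle test compounds (each drug at 0.15 µM final). After 7 days, tumor spheres were counted by microscope.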

The test system of data set [2] is HepG2 cells. As to the kind of experiment: Colony formation assay. In kind it is cell-based, human. Conditions: DOX and ELC 0.01 µM, 24 hours treatment, 8–10 days growth. In outline: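 HepG2 cells were maintained in DMEM with 10% FBS and penicillin/streptomycin at 37°C, 5% CO2. They were seeded at 1×10^5 cells/well, left overnight, then exposed 24 h to free or nanoparticle test compounds (each drug at 0.01 µM final). Cells were trypsinized, reseeded at 800 cells/well and grown 8–10 days at 37°C. Colonies were stained with 1% crystal violet for 20 min at room temperature and counted by microscope.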

Data set [3] concerns HepG2 cells. The data set is described as follows: CCK-8 cytotoxicity assay in HepG2 cells. In kind it is cell-based. Conditions: Homo sapiens, HepG2, 48 h. The essentials:
as §1

Data set [4] can be described thus: Tissue distribution study in vivo. Details: species or system BALB/c nude mice. Conditions: iv 10 µg DiR per mouse, 2–24 hours. In outline: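 Male BALB/c nude mice (4–6 weeks, about 20 g) bore subcutaneous right-back tumours from 2×10^6 HepG2 cells. At about 300 mm3 they were randomised to saline, free DiR or DiR-loaded nanoparticles, given as a single tail-vein injection. Imaging was under isoflurane at 745/820 nm excitation/emission, at 2, 4, 6, 8, 12 and 24 h. At 24 h, excised organs and tumours were imaged and quantified as total radiant efficiency.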

Regarding `COc1cccc2c1C(=O)c1c(O)c3c(c(O)c1C2=O)C[C@@](O)(C(=O)CO)C[C@@H]3O[C@H]1C[C@H](N)[C@H](O)[C@H](C)O1` [DOX, doxorubicin], 0.477 ± 0.0514 µM corresponded to half-maximal inhibition with HepG2-TS (HepG2-TS, 48 hours, CCK-8) (IC50). Moreover, the tumor sphere formation result in the data set with HepG2 cells [1] is listed as “decreased tumor sphere formation compared with that in the control”. For the same compound, the “number of colonies formed” value in the data set on HepG2 cells [2] is recorded as “reduced the formation of colonies compared with the control”.
As for `COc1cc2c(cc1OC)CN(CCc1ccc(NC(=O)c3cccc4c(=O)c5cccc(OC)c5[nH]c34)cc1)CC2` [ELC, elacridar], the IC50 (usually the midpoint of a concentration-inhibition curve) in the data set with HepG2 cells [3] was 9.27 ± 2.61 µM; with HepG2-TS (Homo sapiens, HepG2, 48 h), 13.7 ± 4.27 µM. In addition, in the data set with HepG2 cells [1], the tumor sphere formation entry is “decreased tumor sphere formation compared with that in the control”. Also, the “number of colonies formed” value in the data set on HepG2 cells [2] is on record as “reduced the formation of colonies compared with the control”.
As for `CCCCCCCCCCCCCCCCCCN1/C(=C/C=C/C=C/C=C/C2=[N+](CCCCCCCCCCCCCCCCCC)c3ccccc3C2(C)C)C(C)(C)c2ccccc21.[I-]` [free DiR], in data set [4], the “DiR signals in real-time in vivo images” value is recorded as “No obvious DiR signals”.
